Results: ChEMBL document CHEMBL1122917, “Vinblastin-23-oyl amino acid derivatives: chemistry, physicochemical data, toxicity, and antitumor activities against P388 and L1210 leukemias” (J Med Chem, 1985)

Tests used:
Assay type in all cases: functional
Mus musculus [1] = experiment: Number of survivors of DBA2 mice on 60th day after inoculation with L1210 leukemia cell line intraperitoneally at a dose of 70 mg/kg/day; 0/10; details: route intraperitoneal
Mus musculus [2] = experiment: Number of survivors of DBA2 mice on 60th day after inoculation with L1210 leukemia cell line intraperitoneally at a dose of 75 mg/kg/day; 0/10; details: route intraperitoneal
Mus musculus [3] = experiment: Percent increase in life span of DBA2 mice after inoculation with L1210 leukemia intravenously at a dose of 55 mg/lg per day
Mus musculus [4] = experiment: Percent increase in life span of DBA2 mice after inoculation with L1210 leukemia intravenously at a dose of 60 mg/kg per day; details: route intravenous
Summary of the method: (§1)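 Female DBA2 mice inoculated iv on day 0 with 10^4 L1210 cells; drugs given iv as sulfate salts in physiological saline, mostly once on day 1. %ILS from all deaths and survivors as (T/C × 100) − 100; survivors scored on days 30 and 60.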

Mus musculus [5] = experiment: Percent increase in life span of DBA2 mice after inoculation with L1210 leukemia intravenously at a dose of 65 mg/kg per day; details: route intravenous; summary of the method: as §1
Mus musculus [6] = experiment: Percent increase in life span of DBA2 mice after inoculation with L1210 leukemia intravenously at a dose of 70 mg/kg per day; details: route intravenous; summary of the method: as §1
Mus musculus [7] = experiment: Percent increase in life span of DBA2 mice after inoculation with L1210 leukemia intravenously at a dose of 75 mg/kg per day; details: route intravenous
Mus musculus [8] = experiment: Number of survivors on 60th day at dose 55 mg/kg/day in 10 mice implanted with P388 leukemia cell line
Mus musculus [9] = experiment: Number of survivors on 60th day at dose 60 mg/kg/day in 10 mice implanted with P388 leukemia cell line
Summary of the method: (§2)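 Female DBA2 mice inoculated iv on day 0 with 10^4 P388 cells; single iv treatment on day 1 with drug as sulfate salt in physiological saline. Survival followed; %ILS from all deaths and survivors as (T/C × 100) − 100, maximal MST 30 days; survivors counted on days 30 and 60. Most experiments confirmed three times.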

Mus musculus [10] = experiment: Percent increase in life span at dose 75 mg/kg/day in 10 mice implanted with P388 leukemia cell line
Mus musculus [11] = experiment: Number of survivors of DBA2 mice on 30th day after inoculation with L1210 leukemia cell line intravenously at a dose of 55 mg/kg/day; 0/10; details: route intravenous
Mus musculus [12] = experiment: Number of survivors of DBA2 mice on 30th day after inoculation with L1210 leukemia cell line intravenously at a dose of 60 mg/kg/day; 0/10; details: route intravenous
Mus musculus [13] = experiment: Number of survivors of DBA2 mice on 30th day after inoculation with L1210 leukemia cell line intravenously at a dose of 65 mg/kg/day; 0/10; details: route intravenous
Mus musculus [14] = experiment: Number of survivors of DBA2 mice on 30th day after inoculation with L1210 leukemia cell line intravenously at a dose of 70 mg/kg/day; 0/10; details: route intravenous
Mus musculus [15] = experiment: Number of survivors of DBA2 mice on 30th day after inoculation with L1210 leukemia cell line intravenously at a dose of 75 mg/kg/day; 0/10; details: route intravenous
Mus musculus [16] = experiment: Number of survivors on 60th day at dose 50 mg/kg/day in 10 mice implanted with P388 leukemia cell line
Mus musculus [17] = experiment: Percent increase in life span at dose 80 mg/kg/day in 10 mice implanted with P388 leukemia cell line; summary of the method: as §2
Mus musculus [18] = experiment: Percent increase in life span at dose 55 mg/kg/day in 10 mice implanted with P388 leukemia cell line; summary of the method: as §2
Mus musculus [19] = experiment: Number of survivors on 60th day at dose 75 mg/kg/day in 10 mice implanted with P388 leukemia cell line
Mus musculus [20] = experiment: Number of survivors on 60th day at dose 80 mg/kg/day in 10 mice implanted with P388 leukemia cell line
Mus musculus [21] = experiment: Percent increase in life span at dose 60 mg/kg/day in 10 mice implanted with P388 leukemia cell line; summary of the method: as §2
Mus musculus [22] = experiment: Number of survivors on 30th day at dose 50 mg/kg/day in 10 mice implanted with P388 leukemia cell line
Mus musculus [23] = experiment: Number of survivors on 30th day at dose 55 mg/kg/day in 10 mice implanted with P388 leukemia cell line
Mus musculus [24] = experiment: Number of survivors on 30th day at dose 60 mg/kg/day in 10 mice implanted with P388 leukemia cell line
Mus musculus [25] = experiment: Number of survivors of DBA2 mice on 60th day after inoculation with L1210 leukemia cell line intravenously at a dose of 55 mg/kg/day; 0/10; details: route intravenous
Mus musculus [26] = experiment: Number of survivors of DBA2 mice on 60th day after inoculation with L1210 leukemia cell line intravenously at a dose of 60 mg/kg/day; 0/10; details: route intravenous
Mus musculus [27] = experiment: Number of survivors of DBA2 mice on 60th day after inoculation with L1210 leukemia cell line intravenously at a dose of 65 mg/kg/day; 0/10; details: route intravenous
Mus musculus [28] = experiment: Number of survivors on 30th day at dose 75 mg/kg/day in 10 mice implanted with P388 leukemia cell line
Mus musculus [29] = experiment: Number of survivors on 30th day at dose 80 mg/kg/day in 10 mice implanted with P388 leukemia cell line
Mus musculus [30] = experiment: Percent increase in life span at dose 50 mg/kg/day in 10 mice implanted with P388 leukemia cell line; summary of the method: as §2

How did the Survivors (Mus musculus [1]) turn out when `CCOC(=O)[C@H](Cc1ccccc1)NC(=O)[C@@]1(O)[C@H](O)[C@]2(CC)C=CCN3CC[C@@]4(c5cc([C@@]6(C(=O)OC)C[C@H]7C[N@](CCc8c6[nH]c6ccccc86)C[C@](O)(CC)C7)c(OC)cc5N(C)[C@@]14C)[C@@H]32` was run?
The Survivors was 0.

And the Survivors (Mus musculus [2])?
Its Survivors is 0.

What about the ILS (Mus musculus [3]) of the same molecule?
Its ILS is 0%.

What about the ILS at 60 mg/kg/day (Mus musculus [4]) of the same molecule?
The ILS at 60 mg/kg/day was 13.9%.

And the ILS at 65 mg/kg/day (Mus musculus [5])?
Its ILS at 65 mg/kg/day is 3.5%.

What about the ILS at 70 mg/kg/day (Mus musculus [6]) of the same molecule?
The ILS at 70 mg/kg/day was 13%.

And the ILS at 75 mg/kg/day (Mus musculus [7])?
The ILS at 75 mg/kg/day was 25%.

What about the Survivors (Mus musculus [8]) of the same molecule?
The Survivors was 0.

And the Survivors (Mus musculus [9])?
Its Survivors is 0.

And the ILS at 75 mg/kg/day (Mus musculus [10])?
The ILS at 75 mg/kg/day was 26.6%.

And the Survivors (Mus musculus [11])?
Its Survivors is 0.

What about the Survivors (Mus musculus [12]) of the same molecule?
The Survivors was 0.

What about the Survivors (Mus musculus [13]) of the same molecule?
The Survivors was 0.

What about the Survivors (Mus musculus [14]) of the same molecule?
Its Survivors is 0.

What about the Survivors (Mus musculus [15]) of the same molecule?
Its Survivors is 0.

And the Survivors (Mus musculus [16])?
The Survivors was 1.

And the ILS at 80 mg/kg/day (Mus musculus [17])?
Its ILS at 80 mg/kg/day is 41.7%.

And the ILS at 55 mg/kg/day (Mus musculus [18])?
Its ILS at 55 mg/kg/day is 36.4%.

What about the Survivors (Mus musculus [19]) of the same molecule?
Its Survivors is 0.

What about the Survivors (Mus musculus [20]) of the same molecule?
The Survivors was 0.

What about the ILS at 60 mg/kg/day (Mus musculus [21]) of the same molecule?
The ILS at 60 mg/kg/day was 13.3%.

What about the Survivors (Mus musculus [22]) of the same molecule?
The Survivors was 1.

What about the Survivors (Mus musculus [23]) of the same molecule?
Its Survivors is 1.

And the Survivors (Mus musculus [24])?
The Survivors was 0.

And the Survivors (Mus musculus [25])?
The Survivors was 0.

What about the Survivors (Mus musculus [26]) of the same molecule?
The Survivors was 0.

And the Survivors (Mus musculus [27])?
The Survivors was 0.

And the Survivors (Mus musculus [28])?
The Survivors was 0.

And the Survivors (Mus musculus [29])?
Its Survivors is 0.

What about the ILS at 50 mg/kg/day (Mus musculus [30]) of the same molecule?
Its ILS at 50 mg/kg/day is 21.5%.
